Converted amounts (≈) assume the structure as drawn. Numbered stars: 1 amine (or outer) side, 2 acyl side, 3 side chain; on linkers, the order of the positions; unused ones are H or OH. Bridge positions count the residues as written; N and C are the ends. Square brackets hold non-standard residues; d marks the D form. Peptide text beside a SMILES is read from it. * marks the point of attachment. ξ: configuration not given here. ξGly(octyl) = CCCCCCCCC(N)C(=O)O; NH(2-ClPh) = Clc1ccccc1N*; dDab = NCC[C@@H](N)C(=O)O; hSer = N[C@@H](CCO)C(=O)O; Octanoyl = CCCCCCCC(=O)*; Dab = NCC[C@H](N)C(=O)O; CO = O=C([*:1])[*:2]
Tests used:
[1] = test system: Escherichia coli; experiment: Antibacterial activity against Escherichia coli ATCC 25922 after 18 hrs by 2 fold serial dilution method; type: functional; conditions: ATCC 25922, 18 h
Method in brief: (§1)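 Overnight cultures in nutrient or Mueller Hinton broth at 37 °C with shaking, diluted 50-fold into fresh MHB and grown 1.5–3 h to mid-log. Inoculum 5×10^5 CFU/mL in 2-fold serial dilutions, final range 32 to 0.015 μg/mL. MIC read visually after 18 h at 37 °C as the lowest concentration with no visible growth.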

[2] = test system: Klebsiella pneumoniae; experiment: Antibacterial activity against Klebsiella pneumoniae ATCC 13883 after 18 hrs by 2 fold serial dilution method; type: functional; conditions: ATCC 13883, 18 h; method in brief: as §1
[3] = test system: Klebsiella pneumoniae; experiment: Antibacterial activity against multidrug resistant Klebsiella pneumoniae ATCC 700603 after 18 hrs by 2 fold serial dilution method; type: functional; conditions: Klebsiella pneumoniae, 700603, 18 h
Method in brief: (§2)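 Overnight cultures at 37 °C in nutrient or Mueller Hinton broth with shaking were diluted 50-fold in MHB and grown 1.5–3 h to mid-log phase. The inoculum was 5×10^5 CFU/mL in MHB. Compounds were 2-fold serially diluted, final 32 to 0.015 μg/mL. After 18 h at 37 °C, the MIC was read visually as the lowest concentration with no visible growth.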

[4] = test system: Klebsiella pneumoniae; experiment: Antibacterial activity against Klebsiella pneumoniae ATCC BAA-2146 expressing NDM-1 after 18 hrs by 2 fold serial dilution method; type: functional; conditions: ATCC BAA-2146, 18 h; method in brief: as §2
[5] = test system: Acinetobacter baumannii; experiment: Antibacterial activity against Acinetobacter baumannii ATCC 19606 after 18 hrs by 2 fold serial dilution method; type: functional; conditions: ATCC 19606, 18 h; method in brief: as §1
[6] = test system: Pseudomonas aeruginosa; experiment: Antibacterial activity against Pseudomonas aeruginosa ATCC 27853 after 18 hrs by 2 fold serial dilution method; type: functional; conditions: ATCC 27853, 18 h; method in brief: as §1
[7] = test system: Pseudomonas aeruginosa; experiment: Antibacterial activity against clinical isolate polymyxin resistant Pseudomonas aeruginosa FADDI-PA070 after 18 hrs by 2 fold serial dilution method; type: functional; conditions: FADDI-PA070, 18 h
Method in brief: (§3)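 Polymyxin-resistant clinical isolates were grown overnight at 37 °C in NB or MHB with shaking, diluted 50-fold in MHB and grown 1.5–3 h to mid-log phase. The inoculum was 5×10^5 CFU/mL. Compounds were 2-fold broth serial dilutions, final 32 to 0.015 μg/mL; the polymyxin controls ran 128–0.06 μg/mL. The MIC was the lowest concentration with no visible growth after 18 h at 37 °C.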

[8] = test system: Pseudomonas aeruginosa; experiment: Antibacterial activity against clinical isolate polymyxin resistant Pseudomonas aeruginosa PA9704 after 18 hrs by 2 fold serial dilution method; type: functional; conditions: PA9704, 18 h; method in brief: as §3
[9] = test system: Acinetobacter baumannii; experiment: Antibacterial activity against clinical isolate carbapenem and polymyxin resistant Acinetobacter baumannii Ptyela 100734512:2 after 18 hrs by 2 fold serial dilution method; type: functional; conditions: Ptyela 100734512:2, 18 h; method in brief: as §3
[10] = test system: Klebsiella pneumoniae; experiment: Antibacterial activity against clinical isolate carbapenem and polymyxin resistant Klebsiella pneumoniae Koprana 100650661:1 after 18 hrs by 2 fold serial dilution method; type: functional; conditions: Koprana 100650661:1, 18 h; method in brief: as §3
[11] = test system: Klebsiella pneumoniae; experiment: Antibacterial activity against clinical isolate carbapenem and polymyxin resistant Klebsiella pneumoniae 138-16357-20362 after 18 hrs by 2 fold serial dilution method; type: functional; conditions: 138-16357-20362, 18 h; method in brief: as §3
[12] = Cytotoxicity against human HepG2 cells after 24 hrs by resazurin assay; type: cell-based; conditions: HepG2 cells
[13] = test system: Staphylococcus aureus; experiment: microbe, parasite or virus in culture; conditions: ATCC 25923, 18 h

Compound	MIC [1]	MIC [2]	MIC [3]	MIC [4]	MIC [5]	MIC [6]	MIC [7]	MIC [8]	MIC [9]	MIC [10]	MIC [11]	CC50 at 24 h [12]	MIC [13]
CCCCCCCC(=O)NCC(=O)N[C@@H](CCN)C(=O)N[C@H](C(=O)N[C@H]1CCNC(=O)[C@H]([C@@H](C)O)NC(=O)[C@H](CCN)NC(=O)[C@H](CCN)NC(=O)[C@H](CC(C)C)NC(=O)[C@@H](Cc2ccccc2)NC(=O)[C@H](CCN)NC1=O)[C@@H](C)O (Octanoyl-G[Dab]T[Dab][Dab][dF]L[Dab][Dab]T; lactam 4-C)	16 µg/mL (≈ 14 µM)	32 µg/mL (≈ 27.9 µM)	8 µg/mL (≈ 6.98 µM)	16 µg/mL (≈ 14 µM)	> 32 µg/mL	2 µg/mL (≈ 1.74 µM)	> 32 µg/mL	> 32 µg/mL	> 32 µg/mL	> 32 µg/mL	> 32 µg/mL	> 300 µM	> 32 µg/mL
CCCCCCCC(=O)N[C@@H](CCN)C(=O)N[C@H](C(=O)N[C@@H](CCN)C(=O)N[C@H]1CCNC(=O)[C@H]([C@@H](C)O)NC(=O)[C@H](CCN)NC(=O)[C@H](CCO)NC(=O)[C@H](CC(C)C)NC(=O)[C@@H](Cc2ccccc2)NC(=O)[C@H](CCN)NC1=O)[C@@H](C)O (Octanoyl-[Dab]T[Dab][Dab][Dab][dF]L[hSer][Dab]T; lactam 4-C)	1 µg/mL (≈ 0.84 µM)	> 32 µg/mL	2 µg/mL (≈ 1.68 µM)	2 µg/mL (≈ 1.68 µM)	8 µg/mL (≈ 6.72 µM)	4 µg/mL (≈ 3.36 µM)	> 32 µg/mL	> 32 µg/mL	> 32 µg/mL	> 32 µg/mL	> 32 µg/mL	> 300 µM	> 32 µg/mL
CC(C)C[C@@H]1NC(=O)[C@@H](Cc2ccccc2)NC(=O)[C@H](CCN)NC(=O)[C@@H](NC(=O)[C@@H](CCN)NC(=O)[C@@H](NC(=O)[C@H](CCN)NC(=O)Nc2ccccc2Cl)[C@@H](C)O)CCNC(=O)[C@H]([C@@H](C)O)NC(=O)[C@H](CCN)NC(=O)[C@H](CCN)NC1=O ({NH(2-ClPh)-CO}-[Dab]T[dDab][Dab][Dab][dF]L[Dab][Dab]T; lactam 4-C)	1 µg/mL (≈ 0.822 µM)	0.5 µg/mL (≈ 0.411 µM)	0.5 µg/mL (≈ 0.411 µM)	1 µg/mL (≈ 0.822 µM)	2 µg/mL (≈ 1.64 µM)	0.5 µg/mL (≈ 0.411 µM)	16 µg/mL (≈ 13.1 µM)	> 32 µg/mL	> 32 µg/mL	> 32 µg/mL	> 32 µg/mL	> 300 µM	> 32 µg/mL
CCCCCCCC(=O)N[C@@H](CCN)C(=O)N[C@H](C(=O)N[C@H](CCN)C(=O)N[C@H]1CCNC(=O)[C@H]([C@@H](C)O)NC(=O)[C@H](CCN)NC(=O)[C@H](CCN)NC(=O)[C@H](CC(C)C)NC(=O)[C@@H](Cc2ccccc2)NC(=O)[C@H](CCN)NC1=O)[C@@H](C)O (Octanoyl-[Dab]T[dDab][Dab][Dab][dF]L[Dab][Dab]T; lactam 4-C)	4 µg/mL (≈ 3.36 µM)	0.5 µg/mL (≈ 0.42 µM)	1 µg/mL (≈ 0.841 µM)	4 µg/mL (≈ 3.36 µM)	1 µg/mL (≈ 0.841 µM)	2 µg/mL (≈ 1.68 µM)	> 32 µg/mL	32 µg/mL (≈ 26.9 µM)	> 32 µg/mL	> 32 µg/mL	> 32 µg/mL	> 300 µM	> 32 µg/mL
CCCCCCCC(=O)N[C@@H](CCN)C(=O)N[C@H](C(=O)N[C@H](CO)C(=O)N[C@H]1CCNC(=O)[C@H]([C@@H](C)O)NC(=O)[C@H](CCN)NC(=O)[C@H](CCN)NC(=O)[C@H](CC(C)C)NC(=O)[C@@H](Cc2ccccc2)NC(=O)[C@H](CCN)NC1=O)[C@@H](C)O (Octanoyl-[Dab]T[dS][Dab][Dab][dF]L[Dab][Dab]T; lactam 4-C)	4 µg/mL (≈ 3.4 µM)	0.5 µg/mL (≈ 0.425 µM)	2 µg/mL (≈ 1.7 µM)	16 µg/mL (≈ 13.6 µM)	1 µg/mL (≈ 0.85 µM)	2 µg/mL (≈ 1.7 µM)	> 32 µg/mL	> 32 µg/mL	> 32 µg/mL	> 32 µg/mL	> 32 µg/mL	> 300 µM	> 32 µg/mL
CCCCCCCC(=O)N[C@@H](CCN)C(=O)N[C@H](C(=O)N[C@@H](CCN)C(=O)N[C@H]1CCNC(=O)[C@H]([C@@H](C)O)NC(=O)[C@H](CCNC(=O)[C@@H](N)CCC(=O)O)NC(=O)[C@H](CCN)NC(=O)[C@H](CC(C)C)NC(=O)[C@@H](Cc2ccccc2)NC(=O)[C@H](CCN)NC1=O)[C@@H](C)O (Octanoyl-[Dab]T[Dab][Dab][Dab][dF]L[Dab][Dab](Glu)T; lactam 4-C)	4 µg/mL (≈ 3.03 µM)	16 µg/mL (≈ 12.1 µM)	4 µg/mL (≈ 3.03 µM)	4 µg/mL (≈ 3.03 µM)	16 µg/mL (≈ 12.1 µM)	8 µg/mL (≈ 6.07 µM)	> 32 µg/mL	> 32 µg/mL	> 32 µg/mL	> 32 µg/mL	> 32 µg/mL	> 300 µM	> 32 µg/mL
CCCCCCCCC1NC(=O)[C@H](CCN)NC(=O)[C@@H](NC(=O)[C@H](CCN)NC(=O)[C@@H](NC(=O)[C@H](CCN)NC(=O)CCCCCCC)[C@@H](C)O)CCNC(=O)[C@H]([C@@H](C)O)NC(=O)[C@H](CCN)NC(=O)[C@H](CCN)NC(=O)[C@H](CC(C)C)NC1=O (some centres not stated) (Octanoyl-[Dab]T[Dab][Dab][Dab][ξGly(octyl)]L[Dab][Dab]T; lactam 4-C)	2 µg/mL (≈ 1.65 µM)	2 µg/mL (≈ 1.65 µM)	1 µg/mL (≈ 0.825 µM)	1 µg/mL (≈ 0.825 µM)	1 µg/mL (≈ 0.825 µM)	2 µg/mL (≈ 1.65 µM)	4 µg/mL (≈ 3.3 µM)	8 µg/mL (≈ 6.6 µM)	16 µg/mL (≈ 13.2 µM)	16 µg/mL (≈ 13.2 µM)	16 µg/mL (≈ 13.2 µM)	254 µM	16 µg/mL (≈ 13.2 µM)
CCCCCCCC(=O)N[C@@H](CCN)C(=O)N[C@H](C(=O)N[C@@H](CCN)C(=O)N[C@H]1CCNC(=O)[C@H]([C@@H](C)O)NC(=O)[C@H](CCN)NC(=O)[C@H](CCN)NC(=O)[C@H](CC(C)C)NC(=O)[C@@H](Cc2ccccc2)NC(=O)[C@H](CCCNC(=N)N)NC1=O)[C@@H](C)O (Octanoyl-[Dab]T[Dab][Dab]R[dF]L[Dab][Dab]T; lactam 4-C)	16 µg/mL (≈ 12.8 µM)	> 32 µg/mL	32 µg/mL (≈ 25.7 µM)	32 µg/mL (≈ 25.7 µM)	> 32 µg/mL	32 µg/mL (≈ 25.7 µM)	> 32 µg/mL	> 32 µg/mL	> 32 µg/mL	> 32 µg/mL	> 32 µg/mL	> 300 µM	> 32 µg/mL
CCCCCCCC(=O)N[C@@H](CCN)C(=O)N[C@H](C(=O)N[C@@H](CCN)C(=O)N[C@H]1CCNC(=O)[C@H]([C@@H](C)O)NC(=O)[C@H](CCN)NC(=O)[C@H](CCN)NC(=O)[C@H](CC(C)C)NC(=O)[C@@H](Cc2ccccc2)NC(=O)[C@H](CCNC(=O)[C@@H](N)CCC(=O)O)NC1=O)[C@@H](C)O (Octanoyl-[Dab]T[Dab][Dab][Dab](Glu)[dF]L[Dab][Dab]T; lactam 4-C)	> 32 µg/mL	> 32 µg/mL	> 32 µg/mL	32 µg/mL (≈ 24.3 µM)	> 32 µg/mL	> 32 µg/mL	> 32 µg/mL	> 32 µg/mL	> 32 µg/mL	> 32 µg/mL	> 32 µg/mL	> 300 µM	> 32 µg/mL

From ChEMBL document CHEMBL3774373, “Activity and Predicted Nephrotoxicity of Synthetic Antibiotics Based on Polymyxin B” (J Med Chem, 2016)
